pEC50, pIC50: −log10 of the molar value.
How the values were obtained:
Influenza A virus = experiment: Antiviral activity against Influenza A virus PR/8/34 infected in MDCK cells assessed as inhibition of plaque formation treated for 1 hr measured after 2 days by toluidine blue staining-based assay; format: functional, organism-based; conditions: A/Puerto Rico/8/1934(H1N1)
Method in brief: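 MDCK confluent monolayers infected with PR8 (H1N1) at 40 PFU/well in DMEM with 1 µg/ml TPCK-trypsin, 0.14% BSA and compound, 1 h at 37 °C. Overlay of the same medium plus 1.2% Avicel and compound. After 2 days, fixed in 4% formaldehyde, stained with 0.1% toluidine blue and plaques counted. EC50 = 50% plaque inhibition. Ribavirin and oseltamivir as references. Mean ± SD, ≥3 independent experiments in duplicate.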

[1] = Selectivity index, ratio of CC50 for MDCK cells to EC50 for Influenza A virus PR/8/34 infected in MDCK cells; format: toxicity, cell-based; conditions: dog, read-out: Ratio CC50/EC50
[2] = molecular target: PA/PB1 (Influenza A virus (A/Puerto Rico/8/1934(H1N1)), UniProt P03431+P03433); experiment: Inhibition of Influenza A virus PR/8/34 6His-tagged PA (239 to 716 residues) interaction with GST-tagged PB1 (1 to 25 residues) expressed in Escherichia coli compound treated in PBS buffer measured after overnight incubation by ELISA
Method in brief: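 Plates coated with 400 ng E. coli-expressed 6His-PA(239–716) for 3 h at 37 °C, then blocked with 2% BSA/PBS for 1 h. Then 200 ng GST-PB1(1–25) (GST as control) with compound or DMSO in PBS, overnight at room temperature. Detection with HRP anti-GST mAb and TMB, OD 450 nm. DMSO = 100% interaction; PB1(1–15)-Tat as reference. Mean ± SD, ≥3 experiments in duplicate.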

[3] = Cytotoxicity against MDCK cells assessed as decrease in cell viability after 48 hrs by MTT assay; format: cell-based, Canis lupus familiaris; conditions: dog
Method in brief: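 MDCK cells at 5x10³/well exposed to 2-fold serial dilutions from 250 µM for 48 h. MTT (5 mg/mL) for 4 h at 37 °C, solubilisation 3 h, A620. DMSO wells = 100% viable; CC50 = concentration giving 50% viability loss. Mean ± SD, ≥3 independent experiments in duplicate.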

[4] = molecular target: PA/PB1 (Influenza A virus (A/Puerto Rico/8/1934(H1N1)), UniProt P03431+P03433); experiment: Inhibition of Influenza A virus PR/8/34 6His-tagged PA (239 to 716 residues) interaction with GST-tagged PB1 (1 to 25 residues) expressed in Escherichia coli compound treated in DMEM serum-free medium measured after overnight incubation by ELISA
Method in brief: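 Same coated 6His-PA(239–716)/GST-PB1(1–25) ELISA (400 ng PA, 200 ng PB1 peptide; overnight room temperature; HRP anti-GST/TMB, OD 450), but GST-PB1 and compounds or DMSO are dissolved in serum-free DMEM instead of PBS. DMSO = 100% interaction; PB1(1–15)-Tat as positive control. IC50 from mean ± SD, ≥2 experiments in duplicate.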

[5] = Cytotoxicity against HEK293T cells assessed as decrease in cell viability after 24 hrs by MTT assay; format: cell-based, HEK-293T; conditions: human
Method in brief: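 HEK 293T cells at 2x10⁴/well exposed to 2-fold serial dilutions from 250 µM for 24 h. MTT (5 mg/mL) for 4 h at 37 °C, solubilisation 3 h, absorbance at 620 nm. DMSO wells set as 100% viability; CC50 = 50% viability decrease. Mean ± SD, ≥3 independent experiments in duplicate.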

[6] = Ratio of IC50 for Influenza A virus PR/8/34 6His-tagged PA (239 to 716 residues) interaction with GST-tagged PB1 (1 to 25 residues) to EC50 for Influenza A virus PR/8/34 infected in MDCK cells
[7] = Inhibition of Influenza A virus RdRp transfected in HEK293T cells at 24 hrs by dual luciferase reporter gene-based minireplicon assay; format: cell-based; conditions: HEK-293T
Method in brief: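 HEK 293T seeded at 2x10⁵/well; 24 h later calcium-phosphate transfected with PB1, PB2, PA and NP plasmids (100 ng/well each), pPolI-Flu-ffLuc (50 ng/well) and pRL-SV40 normaliser (50 ng/well) with compound or DMSO. Medium with compound replaced at 4 h; firefly/Renilla luciferase read at 24 h. Ribavirin reference. Mean ± SD, ≥2 experiments in duplicate.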

Row | SMILES | pEC50 (Influenza A virus) | selectivity ratio [1] | pIC50 [2] | CC50 at 48 h [3] [µM] | pIC50 [4] | CC50 at 24 h [5] [µM] | Ratio IC50/EC50 [6] | pEC50 [7]
1 | CSCC[C@H](N)C(=O)N[C@@H](CC(=O)O)C(=O)N[C@H](C(=O)N[C@@H](CC(N)=O)C(=O)N1CCC[C@H]1C(=O)N[C@H](C(=O)N[C@@H](CC(C)C)C(=O)N[C@@H](CC(C)C)C(=O)N[C@@H](Cc1ccccc1)C(=O)N[C@@H](CC(C)C)C(=O)N[C@@H](CCCCN)C(=O)N[C@H](C(=O)N1CCC[C@H]1C(=O)N[C@@H](C)C(=O)N[C@@H](CCC(N)=O)C(=O)O)C(C)C)[C@@H](C)O)C(C)C | 4.30 | > 5 | 4.44 | > 250 | 4.50 | > 250 |  | 
2 | Cc1cccc(NC(=O)CSc2nc(-c3ccccc3)cc(-c3ccccc3)c2C#N)c1 | 5.04 | > 27.2 | 3.76 | > 250 | 4.45 | > 250 | 19 | 4.06
3 | Cc1cccc(NC(=O)CSc2nccc(-c3ccccc3)c2C#N)c1 | < 5.00 |  | < 3.70 | 41.5 |  | 180 |  | 
4 | Cc1cccc(NC(=O)CSc2nc(-c3ccccc3)ccc2C#N)c1 | < 5.00 |  | < 3.70 | 7.1 |  | 32 |  | 
5 | Cc1cccc(NC(=O)CSc2nc(-c3ccc(C(F)(F)F)cc3)cc(-c3ccc(C(F)(F)F)cc3)n2)c1 | 4.58 | > 9.4 | < 3.70 | > 250 | 4.19 | > 250 |  | 4.66
6 | Cc1cccc(NC(=O)CCCSc2nc(-c3ccccc3)cc(-c3ccccc3)c2C#N)c1 | 5.09 | 5.1 | 3.85 | 41.5 | 3.84 | 95.6 |  | 
7 | CSc1nc(-c2ccccc2)cc(-c2ccccc2)c1C#N | < 4.30 |  | 3.71 | 125 |  | 144 |  | 
8 | Cc1cccc(NC(=O)COc2nc(-c3ccccc3)cc(-c3ccccc3)c2C#N)c1 | 4.03 | > 2.7 | < 3.70 | > 250 |  | > 250 |  | 
9 | N#Cc1cnc(-c2ccccc2)cc1-c1ccccc1 | 4.35 | 2.3 | 3.94 | 105 |  | > 250 |  | 
10 | Cc1cccc(NC(=O)CCc2nc(-c3ccccc3)cc(-c3ccccc3)c2C#N)c1 | < 4.00 |  | < 3.70 | > 250 |  | 140 |  | 
11 | Cc1cccc(NC(=O)CCSc2nc(-c3ccccc3)cc(-c3ccccc3)c2C#N)c1 | < 5.00 |  | 3.91 | 13.9 |  | 150 |  | 
12 | Cc1cccc(NC(=O)CSc2cc(-c3ccccc3)cc(-c3ccccc3)n2)c1 | 5.14 | 20.5 | 4.28 | 150 | 4.39 | > 250 |  | 4.51
13 | N#Cc1c(-c2ccccc2)cc(-c2ccccc2)nc1SCC(=O)N1CCOCC1 | 4.00 | > 2.5 | 3.75 | > 250 |  | 184 |  | 
14 | Cc1cccc(NC(=O)CSc2nc(-c3ccccc3)cc(-c3ccccc3)n2)c1 | 5.46 | 2.9 | 3.78 | 10.1 | 3.95 | 22.3 | 47 | 
15 | Cc1cccc(NC(=O)CNc2nc(-c3ccccc3)cc(-c3ccccc3)c2C#N)c1 | 4.54 | > 8.7 | < 3.70 | > 250 | < 3.70 | > 250 |  | 4.33
16 | Cc1cccc(NC(=O)/C=C/c2nc(-c3ccccc3)cc(-c3ccccc3)c2C#N)c1 | 4.15 | > 3.5 | 3.72 | > 250 |  | > 250 |  | 
17 | CCOC(=O)C1=C[C@@H](OC(CC)CC)[C@H](NC(C)=O)[C@@H](N)C1 [OSELTAMIVIR] | 7.82 | > 16000 |  | > 250 |  | > 250 |  | 
18 | NC(=O)c1ncn([C@@H]2O[C@H](CO)[C@@H](O)[C@H]2O)n1 [RIBAVIRIN] | 4.89 | > 19.5 |  | > 250 |  | > 250 |  | 4.62

From ChEMBL document CHEMBL3792357, “4,6-Diphenylpyridines as Promising Novel Anti-Influenza Agents Targeting the PA-PB1 Protein-Protein Interaction: Structure-Activity Relationships Exploration with the Aid of Molecular Modeling” (J Med Chem, 2016)
